Assay outcomes from PubChem.
KCC2 mod = modulators of human KCC2 chloride dependent transport; 2.2% of 190,000 active; Q9H2X9; B-score of Tl+ flux slope (higher = more flux/activation; lower = inhibition) at 10 µM; KCC2 cells, thallium flux FluoZin-2 fluorescence;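 active means thallium flux slope and its plate-corrected score both differing from the plate sample mean at a set confidence after two filtering rounds, in either direction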;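 further: slope of fluorescence scaled to starting intensity during 10 to 20 s after thallium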
KCNQ1 act = potentiates or activates the human KCNQ1 potassium channel; P51787; CHO-K1 KCNQ1, thallium flux FluxOR fluorescence; active compounds read high; B-score at 10 µM; 0.35% of 310,000 active;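 active means fluorescence ratio B-score, a plate-corrected score, at least three library SD, with initial intensity B-score within 5 SD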
Target sequence (P51787 whole entry, looked up): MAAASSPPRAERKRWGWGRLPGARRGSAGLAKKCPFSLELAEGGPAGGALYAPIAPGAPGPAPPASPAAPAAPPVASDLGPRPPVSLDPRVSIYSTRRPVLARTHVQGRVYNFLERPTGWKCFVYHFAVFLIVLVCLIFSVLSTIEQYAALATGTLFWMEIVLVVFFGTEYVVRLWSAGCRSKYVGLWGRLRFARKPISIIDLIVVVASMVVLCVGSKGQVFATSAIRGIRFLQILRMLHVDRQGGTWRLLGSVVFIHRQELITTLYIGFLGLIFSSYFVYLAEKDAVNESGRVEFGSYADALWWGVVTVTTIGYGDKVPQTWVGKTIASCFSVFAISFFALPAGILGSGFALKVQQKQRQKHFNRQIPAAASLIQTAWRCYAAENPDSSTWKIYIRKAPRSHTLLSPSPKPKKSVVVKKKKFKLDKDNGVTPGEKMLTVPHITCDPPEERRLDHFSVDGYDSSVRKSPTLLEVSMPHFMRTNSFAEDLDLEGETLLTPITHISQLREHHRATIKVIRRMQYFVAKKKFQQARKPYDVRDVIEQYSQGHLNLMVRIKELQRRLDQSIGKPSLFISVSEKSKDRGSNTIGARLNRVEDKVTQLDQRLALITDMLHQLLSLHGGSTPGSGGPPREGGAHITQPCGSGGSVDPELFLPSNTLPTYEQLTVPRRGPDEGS
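Material: CHO-K1 cells stably expressing KCNQ1. Medium: assay buffer for compound exposure, DMSO matched across wells. Reagent: K+/Tl+ depolarizing stimulus. Compound dosing: single-concentration screen. Times: 37 °C overnight plating, 90-min dark dye load, 20-min compound pretreatment. Technique: FluxOR Tl+ flux fluorescence.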
AI-2 QS mod = modulators of Vibrio harveyi AI-2 quorum sensing system. Vibrio harveyi JMH597 AI-2 luminescence/OD600 ratio, 9 h; active compounds read low; strain lacks LuxN and CqsS sensors; 0 = neutral-control median. 0.4% of 300,000 active. activity change, % at 7.5 µM; in the data active means activity change below about -75%, passing the limit was not always enough;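 further: luminescence divided by OD600 gain over 9 h not by final OD600 alone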
hERG rescue = compounds protecting human hERG from proarrhythmic drug block. 0.51% of 310,000 active. CHO-hERG, FluxOR thallium flux, dofetilide IC70 present. AID 1511. Q12809. activation (rescue from dofetilide block), less the hit threshold, % at 10 µM;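 active means activation above the mean of controls blocked by dofetilide plus 5 SD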;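 further: thallium influx through hERG after potassium depolarization seen as dye fluorescence rise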
SUMO Mot1 rescue = blocks SUMOylation pathway, rescuing yeast Mot1-301 growth; growth rescue, % at 18.8 µM; S. cerevisiae Mot1-301 growth rescue, ATP luminescence, 38.5C; percent above DMSO median, 100 means doubled; AID 2716; 1% of 320,000 active;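 active means every valid replicate shows activation above 250% relative to neutral control wells; inactive means the rest, any valid replicate at or below 250%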;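 further: OY570 slx delta 5 strain wells were the positive control but not used for scaling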
KCNQ1 block = human KCNQ1 channel inhibition; AID 2642; 1.3% of 310,000 active; CHO-K1 KCNQ1, FluxOR thallium flux fluorescence; active compounds read high; P51787; B-score at 10 µM;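 active means compounds whose thallium flux B-score, printed positive for inhibition, exceeds three library SD while starting fluorescence stays within three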;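 further: channel opened by potassium depolarization with thallium stimulus after 20 min compound exposure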
Numbers without * were called inactive; i = inactive; x = not tested or not shown; + = active, no number. An excerpt weighted towards active compounds, which were near 4.2% of everything screened.

SMILES | KCC2 mod | KCNQ1 act | AI-2 QS mod | hERG rescue | SUMO Mot1 rescue | KCNQ1 block
Cc1cc(C)c(C(=O)COC(=O)C2CCN(c3ccc(C(F)(F)F)cn3)CC2)cc1C | x | i | -6.7 | -13.0 | 63.2 | 7*
CCc1ccc(NC(=O)Cn2c3[n+](c4c(F)c(F)ccc42)CCCCC3)cc1 | -0.79 | i | 30.7 | -12.6 | 707.6* | i
c1ccc(-c2nnc(-c3ccccn3)nn2)nc1 | x | i | 10.7 | -16.4 | -28.0 | i
CCCCOC(=O)C[N+](C)(C)CCOC1CC2CCC1(C)C2(C)C (configuration not stated) | 1.51 | i | 6.1 | -13.2 | -6.6 | 7*
CC1(C)CC(NC(=S)Nc2ccc(S(N)(=O)=O)cc2)CC(C)(C)N1 | 0.494 | i | 22.9 | -5.3 | 70.2 | i
CSCCC(NC(=O)c1ccc([N+](=O)[O-])cc1Cl)C(=O)OCC(=O)C12CC3CC(CC(C3)C1)C2 (configuration not stated) | 0.839 | i | 0.8 | 38.8* | -9.6 | i
CCCC(=O)C1=C(O)C(C(=O)OC)C(C)(C)CC1=Nc1cccc2ccccc12 (configuration not stated) | -1.92 | i | 7.5 | -4.3 | -1.7 | 6*
COc1ccc(CN(C(=O)CCC(=O)Nc2cc(C)on2)C(C(=O)NC(C)(C)C)c2cccc(OC)c2OC)cc1 (configuration not stated) | x | i | -3.1 | -8.5 | 90.7 | i
CCc1noc(C)c1C(=O)N(C)CC(=O)Nc1ccc(F)c(F)c1F | x | i | 8.0 | -4.3 | 1.5 | i
NC(=O)c1ccccc1NC(=O)N1CCOCC1 | x | 9* | 18.2 | 1.9 | -12.0 | i
O=C1c2ccccc2NC(c2ccc(-c3ccc(F)cc3)o2)N1O (configuration not stated) | x | x | x | x | 13.3 | x
Cc1ccc2c(c1)cc(CN(Cc1ccc3c(c1)OCO3)C(=O)c1ccccc1)c1nnnn12 | 0.346 | i | 7.1 | -10.6 | 336.5* | i
Clc1ccccc1N/N=C/c1ccc2c(c1)OCO2 | 0.141 | i | 17.5 | -7.9 | 165.4 | i
COC1=C/C(=C/c2c(N)n3nc(CC(=O)N4CCCC4)sc3nc2=O)C=CC1=O | x | i | 7.5 | -4.6 | -28.8 | i
CC(C)N(Cc1ccccc1)C(=S)NC(=O)C1(C)CC1(Cl)Cl (configuration not stated) | 84.6* | 26* | 22.6 | 21.1* | 13.5 | i
Cn1cccc1C(=O)NC(=O)COC(=O)c1ccccc1O | -0.898 | i | 28.6 | 5.3* | 76.5 | i
O=S(=O)(Nc1ccc2c(c1)CCC2)c1cccs1 | -0.704 | i | 34.6 | -6.3 | -16.0 | i
CCN(CC)CCCN1C(=O)c2oc3ccccc3c(=O)c2C1c1cccs1 (configuration not stated) | x | 15* | 25.1 | 25.8* | 930.5 | i
COc1ccc(C(=O)OC(C)C(=O)NCC2CCCCC2)cc1S(=O)(=O)N1CCOCC1 (configuration not stated) | x | x | x | x | -9.3 | x
O=[N+]([O-])c1ccc(Oc2c(F)c(F)nc(N3CCCC3)c2F)cc1 | 0.822 | i | 12.3 | -4.0 | 16.1 | 7*
CNC(=S)N/N=C1\C(=O)c2cccc3cccc1c23 | 42.7* | i | 18.6 | -7.6 | 0.2 | i
COc1ccc(NC(=O)Cn2cnc3ccccc3c2=O)cc1OC | x | i | -76.3* | -2.3 | 4.0 | i
CCCN1C(=O)SC(CC(=O)Nc2ccccc2)C1=O (configuration not stated) | x | i | 38.6 | 8.6* | -8.8 | i
CCC(C)(C)c1ccc(OCCCC[n+]2ccccc2)c(C(C)(C)CC)c1 | -0.0101 | i | 27.1 | -23.1 | 290.4* | i
CCC(C)NC(=O)c1ccccc1NC(=O)/C(=C/c1ccc(OC)cc1)c1ccccc1 (configuration not stated) | -0.786 | i | 12.4 | -13.7 | -2.5 | 7*
SMILES | KCC2 mod | KCNQ1 act | AI-2 QS mod | hERG rescue | SUMO Mot1 rescue | KCNQ1 block
CCOC(=O)c1c(C)oc2c(F)c(F)c(F)c(F)c2c1=O | -1.76 | i | 3.7 | -23.0 | 49.3 | 7*
Cc1cc(S(=O)(=O)Nc2ccc(C(=O)NCc3ccncc3)cc2)ccc1F | x | i | 11.3 | -12.0 | 4.7 | i
COc1cc(C2c3sc(=O)[nH]c3SC3C(=O)N(c4ccc(C)cc4)C(=O)C32)ccc1O (configuration not stated) | -1.02 | i | 7.2 | -8.4 | -1.8 | i
O=C(Nc1cc(Oc2ccccc2)cc([N+](=O)[O-])c1)C12CC3CC(C1)CC(n1cnc(Cl)n1)(C3)C2 | 0.987 | i | 16.2 | -23.7 | 1.7 | 12*
CN1CCN(C(=O)Nc2cccc(-c3ccccc3)c2)CC1 | 0.338 | i | 10.9 | -9.6 | -2.1 | i
Cc1ccc(C(=O)NNC(=O)CSc2nnc(C(C)C)n2C)cc1 | x | i | 31.4 | 0.0 | -8.7 | i
Cc1cccc(NC(=O)CSc2nnc(-c3cc(C)[nH]n3)n2N)c1 | x | i | 18.5 | -5.5 | -7.8 | i
NS(=O)(=O)c1ccc(CCNC(=O)c2ccc(NC3=NC4CS(=O)(=O)CC4S3)cc2)cc1 (configuration not stated) | x | i | 20.9 | -5.8 | -9.0 | i
CCCCc1ccc(NC(=S)N2CCCC2)cc1 | x | i | 32.9 | -9.5 | 33.3 | i
CCC/C=C(\CCC)C(NC(=O)OCC(C)C)c1ccc(C(=O)OC)cc1 (configuration not stated) | 0.81 | i | 16.8 | -8.0 | 6.8 | 9*
COc1ccc(-n2cnc3ccccc3c2=O)c([N+](=O)[O-])c1 | x | i | 9.5 | 5.5* | -7.9 | i
CCOC(=O)C1=C(C)N=c2s/c(=C/c3ccccc3)c(=O)n2C1c1ccc(OC)c(OC)c1 (configuration not stated) | -4.38 | i | 18.0 | -2.8 | -5.8 | i
O=C(/C=C/NCc1cccnc1)c1ccc(-c2ccccc2)cc1 | x | i | 18.9 | -9.9 | i | i
Cc1c(C)c2ccc(OCC(=O)N[C@@H](Cc3ccccc3)C(=O)O)cc2oc1=O | x | i | 15.2 | 1.8 | -25.5 | i
CC(NC(=O)Cc1ccc(NS(=O)(=O)c2cccc(C(F)(F)F)c2)cc1)c1ccccn1 (configuration not stated) | x | i | 22.5 | -5.7 | -20.1 | i
Cc1ccc(CNC(=O)Nc2ccc3c(c2)N(C)C(=O)CS3)cc1 | 0.381 | i | -77.6* | -9.4 | -6.5 | i
Cc1ccc(NC(=O)C(C)C(=O)Nc2ccc(C)cc2)cc1 | 0.799 | i | 12.1 | -8.0 | 244.0 | i
Cc1c(C(=O)N2CCCc3ccccc32)oc2ccc(S(=O)(=O)N3CCOCC3)cc12 | 0.116 | i | 13.1 | -11.6 | 3.0 | i
CC1(C)SC(=S)N(NC(=O)Nc2ccccc2)C1N(O)C(=O)Nc1cccc2ccccc12 (configuration not stated) | 0.537 | i | 3.8 | -10.7 | 12.5 | 9*
Cc1cc(=S)[nH]c2c(C)cccc12 | 30.8* | i | 25.0 | 5.0* | -12.8 | i
